Publication PMC6413502 (Molecular pharmaceutics, 2018)
“Also recorded” adds a separate entry of the source. Where two headings read alike, the source gives them in different places.

Columns and labels:
[1] = Micelle formation of PEG-peptides without albumin; assay type: physicochemical; settings: dynamic light scattering, 1–40 nmol in 1 ml 150 mM sodium chloride; for micelle formation (in words): 50 mM sodium phosphate pH 7.4; for critical-micelle-concentration: 50 mM sodium phosphate pH 7.4, no albumin
Method in brief: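 Particle size of the PEG-peptide was measured by dynamic light scattering at increasing amounts (1–40 nmol in 1 ml buffer) to locate the critical micelle concentration. Sizes are the mean and standard error of ten measurements, after deconvolution by intensity-averaged multimodal distribution.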

[2] = test system: scavenger receptors in the liver; settings: for percent of dose captured by the liver: mouse, in vivo, iv
[3] = test system: scavenger receptors in the liver; settings: read-out: IC50, inhibition of 125I-DNA nanoparticle uptake by the liver; previously reported; cited from earlier work

Substance	micelle formation (in words) [1]	critical-micelle-concentration [1]	also measured
PEG5kDa-Cys-Tyr-(Lys)4-Leu-Lys4-Leu4 [compound 39]	produced measurable micelles; also recorded: formed micelles	2 to 5 µM	
PEG2kDa-Cys-Tyr-(Leu-Lys4)3-Leu-Lys [compound 33]	avoided micelle formation		increase in potency (IC50) on decreasing PEG from 5 to 2 kDa ([2]; 33 compared with 32, saturation of liver uptake): 6 fold
PEG30kDa-Cys-Tyr-Lys10 [compound 20]			IC50 ([2]; read-out: apparent IC50, saturation of liver uptake, 125I-PEG-peptide i.v. tail vein, 1–80 nmol, triplicate mice, liver at 5 min, assuming 2-mL blood volume): 1500 µM
PEG5kDa-Cys-Tyr-Leu4-(Leu-Lys)4-Lys4 [compound 40]	produced measurable micelles; also recorded: formed micelles	2 to 5 µM	
PEG10kDa-Cys-Tyr-Lys25 [compound 25]			percent of dose captured by the liver [2]: 5%
PEG5kDa-Cys-Tyr-(Leu-Lys)8 [compound 35]	formed micelles	2 to 5 µM	
PEG5kDa-Cys-Tyr-(Leu-Lys)4 [compound 37]	formed micelles	2 to 5 µM	
PEG5kDa-Cys-Tyr-(Leu-Arg)8 [compound 38]	formed micelles	2 to 5 µM	percent of dose captured by the liver [2]: 45%
(Acr-Lys4)3-Acr-Lys-Cys-PEG5kDa [compound 27]			IC50 [3]: 8 µM
PEG5kDa-Cys-Tyr-(Leu-Lys)6 [compound 36]	formed micelles	2 to 5 µM	
PEG5kDa-Cys-Tyr-(Leu-Lys4)3-Leu-Lys [compound 32]	avoided micelle formation		
Tyr-(Phe-Lys4)3Phe-Lys-Cys-PEG5kDa [compound 30]	avoided the formation of detectable micelles		
PEG5kDa-Cys-Tyr-(Trp-Lys3)4 [compound 31]	avoided the formation of detectable micelles		
PEG5kDa-Cys-Tyr-Lys25 [compound 26]			percent of dose captured by the liver [2]: 5%
PEG20kDa-Cys-Tyr-Lys25 [compound 24]			percent of dose captured by the liver [2]: 28%
